Assay outcomes deposited in PubChem BioAssay by Broad Institute.
F508del corr: correctors of CFTR F508del function in bronchial epithelial cells; activity (quench increase), % at 7.58 µM; CFBE cells, YFP halide quenching; stimulated with forskolin plus potentiator P3; % fluorescence drop versus neutral controls; AID 720511; 350,000 tested, 0.36% active;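 active = mean added fluorescence quench of at least 8% versus neutral control, with both replicates also reaching 8%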;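 also: cells transiently co-express mutant CFTR-F508del with the halide-sensitive YFP; corrector assay measuring rescue of mutant channel to the surface after 24 h compound exposure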
ERp5 block: blocks human ERp5 reductase activity on insulin. AID 651711. inhibition, % at 9.99 µM. 350,000 tested, 0.05% active. Q15084. ERp5 insulin aggregation, absorbance 650 nm, 90 min;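 active = mean replicate inhibition above about 25%, with every replicate also reaching it, limit read from the data, passing the limit was not always enough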
PDI inh: PDI (human) enzyme inhibition. AID 588391. inhibition, % at 10 µM. PDI insulin aggregation turbidity, A650, 90 min. P07237. 350,000 tested, 0.052% active;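 active = mean inhibition across replicates of 30% or more, whatever share of single replicates reach that level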
Target sequence (P07237 whole entry, looked up): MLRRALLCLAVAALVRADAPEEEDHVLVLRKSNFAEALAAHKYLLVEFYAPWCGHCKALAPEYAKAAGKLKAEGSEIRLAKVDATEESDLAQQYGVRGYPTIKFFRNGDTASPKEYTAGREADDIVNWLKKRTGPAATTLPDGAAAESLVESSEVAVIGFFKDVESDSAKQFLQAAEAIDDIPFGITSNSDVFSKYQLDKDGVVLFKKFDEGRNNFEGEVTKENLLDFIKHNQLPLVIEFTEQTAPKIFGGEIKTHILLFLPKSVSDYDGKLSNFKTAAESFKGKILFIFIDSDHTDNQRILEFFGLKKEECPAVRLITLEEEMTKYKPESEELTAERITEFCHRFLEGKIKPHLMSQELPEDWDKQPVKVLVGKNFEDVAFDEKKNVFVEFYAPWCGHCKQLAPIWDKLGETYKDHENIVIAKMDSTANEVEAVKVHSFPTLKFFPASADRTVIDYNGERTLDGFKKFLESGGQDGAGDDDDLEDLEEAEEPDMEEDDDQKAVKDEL
DENV2 CPE: DENV2-induced cell death inhibition. DENV2-infected cells, cytopathic effect rescue, plate reader. CPE inhibition, % at 9.99 µM. 350,000 tested, 1.7% active; in the data active = CPE inhibition above about 20%, passing the limit was not always enough; tested in BHK-21 cells;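 also: 0% = median of neutral control wells and 100% = median of positive control wells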
Statin myotox sup: suppressors of simvastatin-induced myotoxicity in C2C12 myotubes | ATP luminescence, 48 h; scaled: DMSO 0, geranylgeraniol control 100 | rescue of ATP level, % at 7.49 µM | 330,000 tested, 0.78% active;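 active = mean ATP rescue above about 67%, or every replicate alone reaching that limit, limit read from the data, passing the limit was not always enough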;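 also: myotubes were challenged with 10 µM simvastatin during compound exposure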
Cneo AK release: Cryptococcus neoformans lysis via adenylate kinase release. AID 651654. lysis activity, % at 15 µM. C. neoformans lysis, adenylate kinase release luminescence, 4 h; normalised: neutral wells 0, clomiphene wells 100. 360,000 tested, 0.2% active;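 active = mean lysis activity across replicates of at least 80%, whatever share of replicates individually reach that level; inactive = mean lysis activity below 80%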
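Test system: log-phase Cryptococcus neoformans yeast cells; Quantity: yeast cell density of 5 × 10^6 cells/mL; Buffer or medium: YPD; Doses: single compound concentration per well; Timing: 4 h at 37 °C static, read 1 h later; Measured by: AK luminescence; Read-out basis: lysis from increased AK signal; Control set: Clomiphene as positive control.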
* = called active by the depositor; ? = inconclusive; · = no result shown; ! = not confirmed by another sample. Most compounds without a hit are left out; they make up all but 2.3% or so of the library.

SMILES	F508del corr	ERp5 block	PDI inh	DENV2 CPE	Statin myotox sup	Cneo AK release
COc1ccc(-c2oc3ccccc3c2C#Cc2cncn2C)cc1	3	3	-8	70*	-54	-3
C[C@@H]1CN([C@H](C)CO)C(=O)c2ccccc2-c2ccccc2CO[C@H]1CN(C)C(=O)Nc1cccc(F)c1	-1	4	·	-9	·	0
Cc1ccc(Nc2nc3nonc3nc2N(C)C)cc1	·	·	0	·	88*	0
COC(=O)C1=C(N)N(c2ccccc2C(F)(F)F)C2=C(C(=O)CCC2)C1c1ccc2c(c1)OCO2 (stereo not drawn)	·	·	-8	·	93*	0
O=C(C1CCOCC1)N1CC[C@@H]2[C@H]1c1cc(Br)ccc1N[C@@H]2CO	2	-3	·	-2	17	87*
O=C(O)c1c[nH]c2ccc(S(=O)(=O)N3CCOCC3)cc12	·	·	21	·	107*	4
CCOc1ccc2c(c1)C(C)=CC(C)(C)N2S(=O)(=O)c1ccc(NC(C)=O)cc1	1	3	3	-2	-63	1
CO[C@H]1CN(C)C(=O)c2ccc(NC(=O)c3ccccc3)cc2OC[C@@H](C)N(C(=O)CN(C)C)C[C@@H]1C	2	16	·	28*	-9	-1
COc1ccc(S(=O)(=O)N(C)C[C@H]2Oc3c(NC(=O)c4ccncc4)cccc3C(=O)N([C@H](C)CO)C[C@@H]2C)cc1	1	-1	0	25*!	-59	0
C=CCOC(=O)c1ccc(-n2cnc(C)n2)nc1	·	·	-5	·	·	·
COc1ccc(CN(C)C[C@@H]2Oc3ccc(NS(C)(=O)=O)cc3CC(=O)N([C@@H](C)CO)C[C@H]2C)cc1	-3	9	·	18	-6	2
CC(C)NC(=O)N(C)C[C@@H]1Oc2ccc(NS(=O)(=O)c3cn(C)cn3)cc2CC(=O)N([C@H](C)CO)C[C@H]1C	0	1	·	-1	-15	-1
Cc1cc(C)nc(-n2nc(C)c3c(C(F)(F)F)cc(=O)[nH]c32)n1	·	-3	-6	·	·	-1
Cc1ccc(NC(=O)C(C)OC(=O)CSc2ccccc2)cc1 (stereo not drawn)	0	5	-7	-2	-3	3
COc1ccc(CNC(=O)OC2CC3CC2[C@H]2CCCCN2C3=O)cc1 (stereo partly drawn)	-2	-6	·	-3	·	·
Cc1cc(C)nc(N(C#N)Cc2ccccc2Cl)n1	2	-3	8	-2	69*	-1
C[C@H]1CN([C@@H](C)CO)C(=O)c2cc(C3=CCCCC3)cnc2O[C@H]1CN(C)C(=O)Nc1ccc(F)cc1	-1	2	·	9	-4	-3
CCCCn1nnnc1C1(C)CCC(=O)N1CCOc1ccccc1 (stereo not drawn)	-1	-3	·	66*	·	·
C[C@@H]1CN([C@@H](C)CO)C(=O)Cc2cc(NC(=O)C3CC3)ccc2O[C@H]1CN(C)S(=O)(=O)c1ccc(Cl)cc1	-4	9	·	70*	3	-3
CCOC(=O)c1ccc2c(c1)nc(COc1ccc(OC)cc1)n2CC	·	·	0	·	107*	-1
CC(C)NC(=O)N1[C@H](C#N)[C@@H](c2ccc(-c3ccc(F)cc3)cc2)[C@@H]1CO	0	-2	·	-1	76*	-3
O=C1C=C(c2ccccc2)C[C@H](c2cccs2)[C@H]1n1cnc([N+](=O)[O-])c1	·	·	5	·	137*	-1
Nc1c(Cl)cc(Cl)cc1C(=O)OCC(=O)NC1CC1	·	·	0	·	70*	0
COc1ccc2c3c(n(C)c2c1)[C@H](CO)NCC31CN(C(C)=O)C1	1	·	·	?	·	·
C[C@@H]1CN([C@H](C)CO)C(=O)c2ccccc2-c2ccccc2CO[C@@H]1CN(C)C(=O)c1ccccc1	0	-4	·	15	-9	52
SMILES	F508del corr	ERp5 block	PDI inh	DENV2 CPE	Statin myotox sup	Cneo AK release
Cc1noc(C)c1NC(=O)N(C)C[C@@H]1OCCCC[C@@H](C)Oc2ccc(NS(=O)(=O)c3c(C)noc3C)cc2C(=O)N([C@H](C)CO)C[C@@H]1C	-1	-6	·	-1	26	-4
CC(C)NC(=O)Nc1ccc2c(c1)C(=O)N([C@@H](C)CO)C[C@@H](C)[C@H](CN(C)S(=O)(=O)c1cccs1)O2	-2	·	·	·	·	·
CCOC(=O)Cn1c(=O)c2c(nc3n2CCCCN3c2ccc(OCC)cc2)n(C)c1=O	0	3	-3	-11	2	-2
C[C@@H]1CN([C@@H](C)CO)C(=O)c2cc(NC(=O)Nc3ccc(F)cc3)ccc2O[C@@H](C)CCCCO[C@H]1CN(C)C(=O)C1CCCCC1	1	-1	·	-4	·	-2
N#C[C@@H]1[C@H](c2ccccc2-c2cccc(F)c2)[C@H](CO)N1C(=O)C1CCCC1	3	0	·	37*	·	·
COc1cc(/C=C2\SC(=S)N(NS(=O)(=O)c3ccccc3)C2=O)ccc1O	4	1	41*	-4	·	1
COCCN(C(=O)COC(=O)CC(C)c1ccccc1)c1c(N)n(Cc2ccccc2)c(=O)[nH]c1=O (stereo not drawn)	2	-1	0	31*	·	·
C[C@@H]1CN([C@H](C)CO)C(=O)c2cc(C3=CCCCC3)cnc2O[C@@H]1CN(C)Cc1ccccc1F	-1	4	·	-3	115*	0
C[C@@H]1CCCCO[C@H](CN(C)Cc2ccc(C(F)(F)F)cc2)[C@H](C)CN([C@H](C)CO)C(=O)c2cc(NC(=O)c3ccncc3)ccc2O1	-1	3	·	?	4	2
COCCCNC(=O)c1cccn2c(=O)c3cc4ccccc4cc3nc12	·	7	3	·	182*	0
COc1ccccc1/C=N/NC(=S)NCc1ccco1	2	-2	0	-6	·	89*
COc1cccc(S(=O)(=O)Nc2ccc3c(c2)[C@H]2C[C@@H](CC(=O)NCc4ccc(Cl)cc4)O[C@H](CO)[C@H]2O3)c1	1	-1	·	3	-1	-1
CC(C)NC(=O)Nc1ccc2c(c1)C(=O)N([C@@H](C)CO)C[C@@H](C)[C@H](CN(C)C(=O)CCCN(C)C)OCCCC[C@@H](C)O2	-2	·	·	·	·	·
O=C(C1=C[C@H](c2ccc3c(c2)OCO3)C[C@H](OCc2ccc(CO)cc2)O1)N1CCN(Cc2ccc3c(c2)OCO3)CC1	5	7	6	59*!	5	-9
Cc1nc2c(sc3nc4c(cc32)COC(C)(C)C4)c(=O)n1CC(=O)NCc1ccco1	13*	-2	-1	·	-25	-7
OC[C@@H]1[C@@H](c2ccccc2)C2(CN(CC3CC3)C2)N1Cc1cncnc1	-2	2	·	-7	·	·
Cc1oc2c(C)c3oc(=O)c(CCC(=O)NCCN4CCOCC4)c(C)c3cc2c1C	3	0	·	29*	-3	1
C[C@H]1CN([C@@H](C)CO)C(=O)Cc2cc(NC(=O)CCCCCC(=O)Nc3ccccc3N)ccc2O[C@H]1CN(C)Cc1ccc(C(F)(F)F)cc1	-3	7	·	80*	111*	2
COc1ccccc1S(=O)(=O)N[C@H]1C=C[C@@H](CC(=O)NCc2cc(F)cc(F)c2)O[C@H]1CO	-2	2	·	?	-9	11
